Bioassay records deposited in PubChem by Johns Hopkins Ion Channel Center.
An excerpt weighted towards active compounds, which were near 3.5% of everything screened.
RGS4 inh: RGS4 inhibitors, primary screen, cell-based, HEK293 M3R inducible RGS4, calcium flux | Regulator of G-protein signaling 4 (Homo sapiens), P49798 | Fluo-4 calcium flux; active compounds read high; triggered by carbachol at its EC20 | B-score at 10 µM | actives 0.45% (n = 310,000) | AID 463165, 2010;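 active means B-score, a plate-corrected calcium signal, over three deviations above library mean, with baseline fluorescence within five deviations of library mean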;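 further: RGS4 expression induced by doxycycline in cells with stable M3 receptor; B-score is computed from the integrated fluorescence ratio over baseline after carbachol; higher B-score means a larger calcium signal and so more RGS4 inhibition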
Target sequence (P49798 whole entry, looked up): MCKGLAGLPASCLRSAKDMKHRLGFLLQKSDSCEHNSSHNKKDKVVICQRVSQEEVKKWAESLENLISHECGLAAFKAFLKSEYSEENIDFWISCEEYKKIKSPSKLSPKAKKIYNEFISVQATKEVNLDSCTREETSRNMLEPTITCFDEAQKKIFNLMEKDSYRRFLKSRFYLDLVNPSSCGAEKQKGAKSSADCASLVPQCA
MrgX1 ag: agonists of human MrgX1 receptor, primary screen, HEK293 cells, Fluo-4 calcium flux | Mas-related G-protein coupled receptor member X1 (Homo sapiens), Q96LB2 | B-score at 10 µM | actives 0.44% (n = 310,000) | Fluo-4 calcium fluorescence, agonist mode; active compounds read high;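 active means calcium response B-score plate-corrected fluorescence ratio at least 3 library SD, with starting fluorescence B-score inside 5 SD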
Target sequence (Q96LB2 whole entry, looked up): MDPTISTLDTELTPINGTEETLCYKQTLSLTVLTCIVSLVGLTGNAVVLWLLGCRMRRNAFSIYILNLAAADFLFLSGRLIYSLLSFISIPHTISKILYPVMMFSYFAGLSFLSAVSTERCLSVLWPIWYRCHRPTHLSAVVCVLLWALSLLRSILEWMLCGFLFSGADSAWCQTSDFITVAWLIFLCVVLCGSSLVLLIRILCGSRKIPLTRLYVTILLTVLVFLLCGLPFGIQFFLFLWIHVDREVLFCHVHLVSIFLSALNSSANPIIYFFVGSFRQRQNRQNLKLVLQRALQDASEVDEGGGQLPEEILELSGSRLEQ
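Test system: HEK293 cells stably expressing human MrgX1 receptor; Input: fifteen thousand cells per well; Dosing: compound delivered in addition one of three; Schedule: overnight seeding, then 1 h dark dye loading; Technique: Fluo-4 NW calcium fluorescence; Measure: B-scored fluorescence response ratio; Controls: positive and negative controls per plate.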
MrgX1 PAM: positive allosteric modulators of MrgX1, primary screen, HEK293 cells, Fluo-4 calcium flux; Mas-related G-protein coupled receptor member X1 (Homo sapiens), Q96LB2; FDSS; active compounds read high; B-score at 10 µM; actives 0.63% (n = 310,000); AID 588675, 2011;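 active means plate-corrected calcium response at least 3 library SD above typical, normal starting fluorescence, not activating the receptor alone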;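 further: compound read alongside a low EC10 to EC30 dose of BAM8-22 agonist; peak minus trough fluorescence over baseline measured at the second addition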
MrgX1 antag: antagonists of human MrgX1 receptor, primary screen, HEK293 cells, Fluo-4 calcium flux. actives 1.3% (n = 310,000). AID 588676, 2011. Mas-related G-protein coupled receptor member X1 (Homo sapiens), Q96LB2. B-score at 10 µM. BAM8-22 antagonism; active compounds read low;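 active means calcium-response B-score plate-corrected more than 3 library SD below zero, starting fluorescence within 5 deviations, no agonist response on first addition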;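 further: peak minus trough fluorescence over baseline after final BAM8-22 challenge near maximal dose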
RGS4 pot: RGS4 potentiators or activators, primary screen, cell-based, HEK293 M3R inducible RGS4, calcium flux; B-score at 10 µM; actives 0.92% (n = 310,000); carbachol calcium flux Fluo4; active compounds read low;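 active means B-score of the integrated calcium signal more than 4 SD below the library mean, with starting fluorescence not abnormally high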;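 further: negative B-score means reduced calcium response which marks RGS4 activation or potentiation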
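System: HEK293 FlpIn-TREx cells, stable M3R, doxycycline-inducible RGS4. Timing: overnight RGS4 induction, 30 min dye load 37 °C, 20 min compound RT. Also added: carbachol, ECmax concentration. Measured by: Fluo4 fluorescence kinetic imaging of calcium. Evaluation: integrated calcium ratio converted to B score.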
MrgX1 ant reconf: MrgX1 receptor antagonists, duplicate retest, confirmation, HEK293 cells, Fluo-4 calcium flux | BAM8-22 calcium flux; active compounds read low | actives 19% (n = 2,300) | shares compounds with MrgX1 antag | remaining BAM8-22 calcium response % of control (active compounds read low), % at 10 µM | AID 602420, 2012;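 active means remaining agonist calcium response no higher than 100% minus 3 SD of agonist-only control wells, with starting fluorescence near control levels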;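 further: agonist BAM8-22 given at a near maximal EC90 to ECmax level; peak minus minimum fluorescence divided by baseline after agonist addition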
HEK293 Ca flux: nonspecific calcium signal in parental HEK293, confirmation, counter-screen for MrgX1 antagonist project, parental HEK293 cells, Fluo-4 calcium flux | shares compounds with MrgX1 antag | Fluo-4 calcium fluorescence, FDSS | fluorescence ratio F(max-min)/F0 at 10 µM | actives 2% (n = 4,000) | AID 624111, 2012;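 active means duplicate-averaged calcium fluorescence ratio at least three times the standard deviation of buffer wells, a nonspecific response in parental cells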
HEK293 Ca counter: calcium response in parental HEK293 cells, primary screen, counter-screen for MrgX1 allosteric activator project, cell-based, Fluo-4 calcium flux, duplicate; shares compounds with MrgX1 antag; Fluo-4 fluorescence ratio; active compounds read high; fluorescence ratio F(max-min)/F0 at 10 µM; actives 0.4% (n = 4,000); AID 624114, 2012;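 active means calcium fluorescence ratio, averaged over duplicates, at least 3 SD of the buffer-well ratio, meaning a nonspecific response in receptor-free cells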;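 further: untransfected parental HEK293 lacking MrgX1 used as counterscreen for MrgX1 allosteric activators; fluorescence change taken during the second addition on a kinetic imager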
HEK293 Ca cntr2: calcium response in parental HEK293 cells, primary screen, counter-screen for MrgX1 agonist project, cell-based, Fluo-4 calcium flux, duplicate, agonist mode. shares compounds with MrgX1 antag. Fluo-4 calcium fluorescence (FDSS); active compounds read high. fluorescence ratio F(max-min)/F0 at 10 µM. actives 8.7% (n = 4,000). AID 624115, 2012;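 active means calcium fluorescence ratio at least three times the spread of buffer wells, meaning a non-specific response in parental cells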
Active calls of the source: *.

Cc1cc(C(=O)COc2ccccc2C(N)=O)c(C)n1CC1CCCO1 (configuration not stated) was read as RGS4 inh inactive, MrgX1 ag inactive, MrgX1 PAM inactive, MrgX1 antag -4.7*, RGS4 pot inactive, MrgX1 ant reconf 71%*, HEK293 Ca flux inactive, HEK293 Ca counter inactive and HEK293 Ca cntr2 inactive.
CNC(=O)c1ccc(C)c(NC(=O)C2=C(C)OCCS2)c1 was read as RGS4 inh inactive, MrgX1 ag inactive, MrgX1 PAM inactive, MrgX1 antag inactive and RGS4 pot inactive.
For Cc1ccc(-c2nnc(CSc3nnc(C)s3)o2)cc1 the results were RGS4 inh inactive, MrgX1 ag inactive, MrgX1 PAM inactive, MrgX1 antag -5.9*, RGS4 pot inactive, MrgX1 ant reconf inactive, HEK293 Ca flux inactive, HEK293 Ca counter inactive and HEK293 Ca cntr2 inactive.
Cc1c([N+](=O)[O-])c([N+](=O)[O-])nn1CC(=O)N1CCOCC1 was read as RGS4 inh inactive, MrgX1 ag inactive, MrgX1 PAM inactive, MrgX1 antag inactive and RGS4 pot inactive.
For CN(C(=O)CS(=O)(=O)c1cn(CC(=O)N2CCCCC2)c2ccccc12)c1ccccc1 the results were RGS4 inh inactive, MrgX1 ag inactive, MrgX1 PAM inactive, MrgX1 antag inactive and RGS4 pot inactive.
`CCOc1ccccc1NC(=O)C1CCN(S(C)(=O)=O)CC1` gave RGS4 inh inactive, MrgX1 ag inactive, MrgX1 PAM inactive, MrgX1 antag inactive and RGS4 pot inactive.
Screening COc1ccc(CNc2nc3ccc(C)cc3s2)c(OC)c1OC returned RGS4 inh inactive, MrgX1 ag inactive, MrgX1 PAM inactive, MrgX1 antag inactive and RGS4 pot inactive.
`CSc1nc2n(n1)C(C)C1=C(CCCC1=O)N2` (configuration not stated) gave RGS4 inh inactive, MrgX1 ag inactive, MrgX1 PAM inactive, MrgX1 antag inactive and RGS4 pot inactive.
OC(CSc1ccc(F)cc1)CN1CCN(c2ccccc2)CC1 (configuration not stated) was read as RGS4 inh inactive, MrgX1 ag inactive, MrgX1 PAM inactive, MrgX1 antag inactive and RGS4 pot inactive.
`Cc1cc(C)c(OCC(=O)OCC(=O)NCCC2=CCCCC2)c(C)c1` gave RGS4 inh inactive, MrgX1 ag inactive, MrgX1 PAM inactive, MrgX1 antag inactive and RGS4 pot inactive.
`COCCNC(=O)C(=O)NCC1OCCN1C(=O)c1ccc(Cl)cc1` (configuration not stated) gave RGS4 inh inactive, MrgX1 ag inactive, MrgX1 PAM inactive, MrgX1 antag -5.6*, RGS4 pot inactive, MrgX1 ant reconf inactive, HEK293 Ca flux inactive, HEK293 Ca counter inactive and HEK293 Ca cntr2 inactive.
For O=C(/C=C/c1ccccc1[N+](=O)[O-])Oc1ccccc1 the results were RGS4 inh inactive, MrgX1 ag inactive, MrgX1 PAM inactive, MrgX1 antag inactive and RGS4 pot inactive.
`CCc1ccc(-c2nc(SCC(=O)N(C)C3CCS(=O)(=O)C3)n[nH]2)cc1` (configuration not stated) gave RGS4 inh inactive, MrgX1 ag inactive, MrgX1 PAM inactive, MrgX1 antag inactive and RGS4 pot inactive.
For COCCNC(=O)c1ccc2c(=O)n(CCOC)c(=O)[nH]c2c1 the results were RGS4 inh inactive, MrgX1 ag inactive, MrgX1 PAM inactive, MrgX1 antag -6.2*, RGS4 pot inactive, MrgX1 ant reconf inactive, HEK293 Ca flux inactive, HEK293 Ca counter inactive and HEK293 Ca cntr2 inactive.
Screening COc1cccc(C(O)c2nc3ccccc3n2C(C)C)c1 (configuration not stated) returned RGS4 inh inactive, MrgX1 ag inactive, MrgX1 PAM inactive, MrgX1 antag -6.3*, RGS4 pot inactive, MrgX1 ant reconf inactive, HEK293 Ca flux inactive, HEK293 Ca counter inactive and HEK293 Ca cntr2 inactive.
Screening Cc1cc(NC(=O)CNC(=O)C2CCCCC2)no1 returned MrgX1 ag inactive, MrgX1 PAM inactive, MrgX1 antag -5.3*, MrgX1 ant reconf inactive, HEK293 Ca flux inactive, HEK293 Ca counter inactive and HEK293 Ca cntr2 inactive.
`CCOC(=O)CC1C(=O)NCCN1S(=O)(=O)c1ccc(Cl)cc1Cl` (configuration not stated) gave RGS4 inh inactive, MrgX1 ag inactive, MrgX1 PAM inactive, MrgX1 antag -6.9*, RGS4 pot inactive, MrgX1 ant reconf inactive, HEK293 Ca flux inactive, HEK293 Ca counter inactive and HEK293 Ca cntr2 inactive.
`CC(=O)Oc1ccc(/C=C2/SC(=S)N(Cc3ccccc3)C2=O)cc1` gave RGS4 inh inactive, MrgX1 ag inactive, MrgX1 PAM inactive, MrgX1 antag inactive and RGS4 pot inactive.
COc1cccc(C(=O)NCc2cccnc2)c1 was read as RGS4 inh inactive, MrgX1 ag inactive, MrgX1 PAM inactive, MrgX1 antag -5.5*, RGS4 pot inactive, MrgX1 ant reconf inactive, HEK293 Ca flux inactive, HEK293 Ca counter inactive and HEK293 Ca cntr2 inactive.
For O=C(CSC1=NCCS1)N1CCN(c2ccc(Cl)cc2)CC1 the results were RGS4 inh inactive, MrgX1 ag inactive, MrgX1 PAM inactive, MrgX1 antag -6.3*, RGS4 pot inactive, MrgX1 ant reconf inactive, HEK293 Ca flux inactive, HEK293 Ca counter inactive and HEK293 Ca cntr2 inactive.
